Source: PubChem
FGF22 binding: shifts melting point of recombinant human FGF22; Q9HCT0; recombinant FGF22 thermal shift, SYPRO orange fluorescence; percent of sucrose octasulfate shift, DMSO zero; activity (Tm shift, normalised), % at 9.99 µM; hit rate 1.5% among 340,000;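 active = mean Tm shift, scaled 0 neutral to 100 positive control, at about 1.3% or above, every replicate too, limit read from the data; inconclusive = no clear call, values can overlap the other calls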
S100A4 inh HTS: S100A4-myosin IIA interaction inhibition; P26447; S100A4/TAMRA-MyoIIA peptide fluorescence polarization; inhibition, % at 10.7 µM; hit rate 0.14% among 360,000;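 active = mean inhibition of at least 70% across replicates, with every replicate also reaching that level; inconclusive = mean inhibition reaches 70% but some replicates fall short; inactive = mean inhibition below 70%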
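Test system – S100A4 monomer (human) · Compound – single-point compound testing · Schedule – 5 min incubation before reading · Probe or stimulus – TAMRA-labelled myosin IIA heavy-chain peptide probe, 5 nM · Benchmarks – neutral control DMSO, positive control TFP · Medium – Calcium-containing HEPES buffer, pH 7.2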
PDI turbidity: blocks human protein disulfide isomerase activity; AID 588391; PDI insulin aggregation turbidity, A650, 90 min; inhibition, % at 10 µM; hit rate 0.052% among 350,000;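 active = mean inhibition across replicates of 30% or more, whatever share of single replicates reach that level; inconclusive = mean inhibition below 30% while every single replicate reaches 30%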
Target sequence (P07237 whole entry, looked up): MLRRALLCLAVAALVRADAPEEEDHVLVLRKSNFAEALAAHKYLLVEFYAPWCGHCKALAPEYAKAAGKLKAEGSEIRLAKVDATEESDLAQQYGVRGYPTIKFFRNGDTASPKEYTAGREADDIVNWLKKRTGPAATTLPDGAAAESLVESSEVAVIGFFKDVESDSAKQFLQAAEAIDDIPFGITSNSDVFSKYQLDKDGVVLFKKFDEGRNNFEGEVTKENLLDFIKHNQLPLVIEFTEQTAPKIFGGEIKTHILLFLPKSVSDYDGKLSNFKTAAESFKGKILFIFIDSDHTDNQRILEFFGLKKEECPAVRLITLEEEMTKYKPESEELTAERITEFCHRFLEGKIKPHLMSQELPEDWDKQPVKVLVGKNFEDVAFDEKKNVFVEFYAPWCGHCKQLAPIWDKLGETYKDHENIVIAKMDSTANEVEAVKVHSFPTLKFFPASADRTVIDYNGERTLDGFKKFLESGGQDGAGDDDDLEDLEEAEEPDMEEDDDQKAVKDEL
ERp5 block: inhibitors of human ERp5 | Q15084 | ERp5 insulin aggregation, absorbance 650 nm, 90 min | inhibition, % at 9.99 µM | hit rate 0.05% among 350,000;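 active = mean replicate inhibition above about 25%, with every replicate also reaching it, limit read from the data, passing the limit was not always enough; inconclusive = only one of those two criteria met; inactive = neither criterion met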
ERAP1 HTS inh: ERAP1 (human) enzyme inhibition; recombinant ERAP1, Leu-AMC fluorescence, 60 min; inhibition, % at 10.7 µM; hit rate 0.15% among 340,000; AID 652197;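 active = mean replicate inhibition of at least 30%, or all replicates individually reaching that 30% level; inactive = mean below 30% and not every replicate reaching it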;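 also: 0% = neutral control wells and 100% = L-leucinethiol positive control wells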
* marks the source's active call; other numbers are inactive results; ? = inconclusive; . = no result given. This excerpt belongs to a sample that is enriched for hits.

SMILES	FGF22 binding	S100A4 inh HTS	PDI turbidity	ERp5 block	ERAP1 HTS inh
NC(=O)CSc1nccn1Cc1ccccc1	43*	-2	-8	8	-4
C[C@H](CO)N1C[C@H](C)[C@@H](CN(C)C(=O)c2cccnc2)Oc2ncc(C3=CCCC3)cc2C1=O	0	-4	.	-1	2
Cc1ccccc1OCCn1c(=O)sc2ccccc21	.	.	12	.	.
COc1ccc(NC(=O)C2CCN(S(=O)(=O)c3ccc(C)cc3)CC2)cc1OC	.	.	-4	.	.
O=C(C[C@@H]1C[C@@H]2c3cc(NC(=O)CC4CC4)ccc3O[C@@H]2[C@H](CO)O1)NCc1ccccc1	0	10	.	0	2
CC(C)Cn1cnc2c1c(=O)n(CC(=O)N(C)C)c(=O)n2Cc1ccccc1	44*	-6	-1	11	3
Clc1ccccc1/C=N/N1CCN(Cc2ccccc2)CC1	0	-1	7	3	-3
COC(=O)[C@@]1(Cc2ccccc2)[C@H]2C(=O)N(C)C(=O)[C@H]2[C@H]2CN=C(SCc3ccc(C)cc3)N21	.	-4	-4	-2	14
COc1ccc(-c2ccnc3ncnn23)cc1	43*	3	0	2	5
O=C(Nc1ccc(F)cc1)Nc1ccccc1NS(=O)(=O)c1cccs1	49*	2	3	3	-6
CC[C@H](C)[C@H](NC(N)=O)C(=O)NCCc1ccc(OC)c(OC)c1	43*	-6	-1	-5	-1
COc1cc(C=O)ccc1OS(=O)(=O)c1ccc(NC(C)=O)cc1	1.9*	-1	3	-1	0
CCO[C@H]1OC(C(=O)N2CCN(Cc3ccc4c(c3)OCO4)CC2)=C[C@@H](C)[C@@H]1CCCO	9.2*	-9	-12	3	-2
CN(C)c1ccc(C=c2c3cc([N+](=O)[O-])ccc3n3c2cc(-c2ccccc2)[n+]3C)cc1	0	98*	1	0	0
Cc1ccc(SCC(=O)Nc2nccs2)cc1	43*	-11	0	?	3
COc1ccc(NC(=O)CCCC(=O)O)cc1Cl	43*	1	-5	2	1
O=c1[nH]c(CN2CCOCC2)nc2ccccc12	43*	0	-1	-5	1
O=C(C1CC1)N(CCc1ccccc1)Cc1nc2ccccc2c(=O)[nH]1	.	.	-9	.	.
C/C=C/c1ccc2c(c1)O[C@@H](CN(C)C(=O)Nc1ccc(C(F)(F)F)cc1)[C@@H](C)CN([C@H](C)CO)S2(=O)=O	1.4*	-1	.	5	0
Cc1cc(C(=O)Nc2cccc3c2O[C@@H](CN(C)C(=O)NC(C)C)[C@@H](C)CN([C@@H](C)CO)C3=O)n(C)n1	0	7	.	-2	2
O=C(COC(=O)CCc1nc2ccccc2c(=O)[nH]1)Nc1c(Cl)cccc1C(F)(F)F	0	-12	3	26*	-1
C#Cc1cccc(C(=O)N(Cc2cccnc2)CC2CCCN(C3CCCCC3)C2)c1 (configuration not stated)	43*	-11	-2	4	3
S=P(N1CC1)(N1CC1)N1CC1	0	11	0	-8	53*
Cc1ccc(-c2cc3ccccc3nc2N2CCOCC2)cc1	0	-17	-4	3	8
Cc1ccc2cc(CN(CCCN3CCOCC3)C(=O)NC3CCCCC3)c(=O)[nH]c2c1C	.	.	2	.	.
SMILES	FGF22 binding	S100A4 inh HTS	PDI turbidity	ERp5 block	ERAP1 HTS inh
C[C@@H](NC(=O)C[C@@H]1CC[C@H](NS(=O)(=O)c2cccc(F)c2)[C@H](CO)O1)c1ccccc1	0	-41	.	6	4
N/C(=N/O)c1ccccc1N1CCC(Cc2ccccc2)CC1	44*	-1	-1	1	2
CCN1C(=O)c2ccccc2S(=O)c2ccc(C(=O)N3CCCC3)cc21 (configuration not stated)	0	7	.	6	-10
COCCNC(=O)C(C)Oc1ccccc1 (configuration not stated)	43*	-5	-7	0	-3
O=C(COC(=O)[C@@H]1CC(O)CN1S(=O)(=O)c1ccccc1[N+](=O)[O-])Nc1ccc2ccccc2c1 (some centres not stated)	.	.	3	.	.
COc1ccc(CC(CC(=O)O)C(=O)Nc2ccc(OC)cc2)cc1 (configuration not stated)	.	.	15	.	.
CC(C)OC(=O)CC1C(=O)NCCN1C(=S)NC(=O)c1ccccc1Cl (configuration not stated)	44*	0	2	-4	-2
CC(=O)C1=C(C)N(c2ccccc2)C(=O)C1(NS(=O)(=O)c1ccc(N)cc1)C(F)(F)F (configuration not stated)	0	-3	3	2	0
C/C(=N\NC(=O)c1ccccc1NC(=O)c1ccc(Cl)cc1)c1ccncc1	43*	-5	-1	-2	-2
COc1ccc(S(=O)(=O)N2CCCC(C(=O)NCCN3CCOCC3)C2)cc1C (configuration not stated)	43*	-3	-49	0	2
CC(=O)C1=C(O)C(=O)N(CCc2c[nH]c3ccccc23)C1c1ccc(O)cc1 (configuration not stated)	.	.	46*	.	.
CC(C)Oc1ccc(C2C(C#N)=C(N)Oc3c2oc(CO)cc3=O)cc1 (configuration not stated)	44*	1	-5	?	8
COC(=O)[C@]12CCCCC=C1N(Cc1ccc3c(c1)OCO3)C(=O)[C@H](CC(=O)NCCc1ccccc1OC)C2	0	-3	.	-2	.
O=C1C(Cl)=C(O)C2(Cl)C(Cl)=C(Cl)C12Cl (configuration not stated)	1.4*	-5	3	-1	5
O=C(NCCNc1ccc([N+](=O)[O-])cc1C(F)(F)F)c1ccccc1	43*	15	23	2	6
CC(C)(C)C(=O)/C=c1\s/c(=C\c2ccc(-c3ccc([N+](=O)[O-])cc3)o2)c(=O)n1CC(=O)NC(N)=O	44*	-4	6	5	9
O=C(O)c1ccccc1C(=O)OC1CCCC2CCCC21 (configuration not stated)	43*	-1	5	-2	-6
CCN(CC)S(=O)(=O)c1cccc(-c2nnc(SCc3nnc(-c4ccccc4)o3)n2C)c1	.	.	-2	.	.
Cc1cc2ccccn2c1C(=O)c1cc([N+](=O)[O-])cc([N+](=O)[O-])c1	0	-1	1	6	-2
O=C(C[C@H]1C[C@H]2c3cc(NC(=O)NC4CCCC4)ccc3O[C@H]2[C@@H](CO)O1)NC1CCCC1	0	3	.	1	2
CN(N=Cc1ccc([N+](=O)[O-])cc1)c1ccccn1	0	84*	-8	14	1
CCCNC(=O)N1C[C@H]2[C@@H](c3ccccc31)[C@H](CO)N2C(=O)c1ccccc1	-1	8	.	-4	0
COc1ccc(NC(=S)NCCc2ccc(S(N)(=O)=O)cc2)c(OC)c1	1	-3	-7	0	-9
C#Cc1ccc(CN2CCN(Cc3ccsc3)C(CCO)C2)cc1 (configuration not stated)	.	2	0	-2	1
CN1C(=O)NC(c2ccccc2)C2=C1CN(c1cccc(C(F)(F)F)c1)C2=O (configuration not stated)	.	.	31*	.	.
C[C@@H]1CN([C@H](C)CO)S(=O)(=O)c2ccc(C#CCN(C)C)cc2O[C@@H]1CN(C)CC1CC1	0	96*	.	0	1
O=C(CNC(=O)c1ccccc1)OCC(=O)N1N=C(c2ccc(Cl)cc2)CC1c1ccco1 (configuration not stated)	43*	4	5	6	0
